Assay results as given in ChEMBL document CHEMBL4038309, “Design and Synthesis of Chlorinated and Fluorinated 7-Azaindenoisoquinolines as Potent Cytotoxic Anticancer Agents That Inhibit Topoisomerase I” (J Med Chem, 2017).
Activity calls are given as the source filed them. No cut-off for these calls is given here.

Legend:
[1] = Toxicity in zebrafish embryo assessed as survival at 0.1 uM preincubated for 1 hr measured after 24 hrs (reference value: 86.2 +/- 8.5%); set-up: species or system Danio rerio; conditions: zebrafish embryos
[2] = Toxicity in zebrafish embryo assessed as survival at 0.1 uM preincubated for 1 hr measured after 48 hrs (reference value: 84.4 +/- 8.5%); set-up: species or system Danio rerio; conditions: zebrafish embryos
[3] = Toxicity in zebrafish embryo assessed as survival at 0.1 uM preincubated for 1 hr measured after 96 hrs (reference value: 82.5 +/- 8.4%); set-up: species or system Danio rerio; conditions: zebrafish embryos
[4] = Toxicity in zebrafish embryo assessed as survival at 0.1 uM preincubated for 1 hr measured after 72 hrs (reference value: 82.5 +/- 8.4%); set-up: species or system Danio rerio; conditions: zebrafish embryos
[5] = Toxicity in zebrafish embryo assessed as survival at 0.01 uM preincubated for 1 hr measured after 24 hrs (reference value: 86.2 +/- 8.5%); set-up: species or system Danio rerio; conditions: zebrafish embryos
[6] = Toxicity in zebrafish embryo assessed as survival at 1 uM preincubated for 1 hr measured after 48 hrs (reference value: 84.4 +/- 8.5%); set-up: species or system Danio rerio; conditions: zebrafish embryos
[7] = Toxicity in zebrafish embryo assessed as survival at 1 uM preincubated for 1 hr measured after 72 hrs (reference value: 82.5 +/- 8.4%); set-up: species or system Danio rerio; conditions: zebrafish embryos
[8] = Toxicity in zebrafish embryo assessed as survival at 0.01 uM preincubated for 1 hr measured after 48 hrs (reference value: 84.4 +/- 8.5%); set-up: species or system Danio rerio; conditions: zebrafish embryos
[9] = Toxicity in zebrafish embryo assessed as survival at 10 uM preincubated for 1 hr measured after 24 to 120 hrs (reference value: 82.5 to 86.2%); set-up: species or system Danio rerio; conditions: zebrafish embryos
[10] = Toxicity in zebrafish embryo assessed as survival at 0.1 uM preincubated for 1 hr measured after 120 hrs (reference value: 82.5 +/- 8.4%); set-up: species or system Danio rerio; conditions: zebrafish embryos
[11] = Toxicity in zebrafish embryo assessed as survival at 1 uM preincubated for 1 hr measured after 120 hrs (reference value: 82.5 +/- 8.4%); set-up: species or system Danio rerio; conditions: zebrafish embryos
[12] = Toxicity in zebrafish embryo assessed as survival at 0.01 uM preincubated for 1 hr measured after 72 hrs (reference value: 82.5 +/- 8.4%); set-up: species or system Danio rerio; conditions: zebrafish embryos
[13] = Toxicity in zebrafish embryo assessed as survival at 1 uM preincubated for 1 hr measured after 96 hrs (reference value: 82.5 +/- 8.4%); set-up: species or system Danio rerio; conditions: zebrafish embryos
[14] = Toxicity in zebrafish embryo assessed as survival at 1 uM preincubated for 1 hr measured after 24 hrs (reference value: 86.2 +/- 8.5%); set-up: species or system Danio rerio; conditions: zebrafish embryos
[15] = molecular target: T1, DNA topoisomerase 1 (Homo sapiens) (UniProt P11387); assay: Inhibition of recombinant Top1 (unknown origin) assessed as Top 1 mediated DNA cleavage using 3'-[32P]-labeled 117 bp DNA as substrate at 0.1 to 100 uM after 20 mins by PAGE analysis
T1 sequence (whole entry): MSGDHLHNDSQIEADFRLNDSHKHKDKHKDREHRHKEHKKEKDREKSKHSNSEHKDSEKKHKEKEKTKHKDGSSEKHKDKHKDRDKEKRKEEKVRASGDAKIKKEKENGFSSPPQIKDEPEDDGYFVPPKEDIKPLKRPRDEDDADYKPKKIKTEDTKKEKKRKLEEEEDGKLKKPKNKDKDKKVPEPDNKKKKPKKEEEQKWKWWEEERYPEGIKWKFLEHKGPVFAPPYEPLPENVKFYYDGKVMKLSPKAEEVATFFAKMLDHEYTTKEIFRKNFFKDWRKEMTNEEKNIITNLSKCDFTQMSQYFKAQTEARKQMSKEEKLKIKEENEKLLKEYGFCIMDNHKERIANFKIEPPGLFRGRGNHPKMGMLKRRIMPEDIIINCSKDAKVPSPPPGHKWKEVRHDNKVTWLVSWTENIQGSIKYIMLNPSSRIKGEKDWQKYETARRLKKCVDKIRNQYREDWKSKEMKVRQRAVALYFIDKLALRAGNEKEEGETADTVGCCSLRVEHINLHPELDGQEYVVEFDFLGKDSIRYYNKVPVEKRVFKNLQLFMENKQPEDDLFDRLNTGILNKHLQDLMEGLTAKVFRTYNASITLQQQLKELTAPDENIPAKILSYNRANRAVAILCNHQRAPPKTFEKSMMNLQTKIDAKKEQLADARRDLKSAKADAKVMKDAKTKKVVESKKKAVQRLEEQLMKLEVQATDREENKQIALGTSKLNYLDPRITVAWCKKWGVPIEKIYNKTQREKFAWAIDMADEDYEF
Procedure, shortened: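 About 2 nM 3'-[32P]-labeled DNA with recombinant Top1 in 10 mM Tris-HCl pH 7.5, 50 mM KCl, 5 mM MgCl2, 0.1 mM EDTA, 15 μg/mL BSA, 25 °C, 20 min. Compound at 0.1, 1, 10 and 100 μM. Stopped with 0.5% SDS and formamide dye, then run on 20% denaturing PAGE with phosphorimaging.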

[16] = Toxicity in zebrafish embryo assessed as survival at 0.01 uM preincubated for 1 hr measured after 96 hrs (reference value: 82.5 +/- 8.4%); set-up: species or system Danio rerio; conditions: zebrafish embryos
[17] = Toxicity in zebrafish embryo assessed as survival at 0.01 uM preincubated for 1 hr measured after 120 hrs (reference value: 82.5 +/- 8.4%); set-up: species or system Danio rerio; conditions: zebrafish embryos
[18] = system: SF-539; assay: Antiproliferative activity against human SF539 cells assessed as growth inhibition; type: functional
Procedure, shortened: (§1)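 NCI-60 screen: single-dose pre-screen at 10 μM, then five concentrations from 0.01 to 100 μM. Values beyond the tested range are recorded as 0.01 or 100 μM.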

[19] = system: CCRF-CEM; assay: Induction of DNA damage in human CCRF-CEM cells assessed as gamma-H2AX foci formation at 0.1 to 1 uM after 2 hrs by confocal microscopy; type: functional, cell-based
[20] = system: PBMC; assay: Induction of DNA damage in human PBMC assessed as gamma-H2AX foci formation at 0.1 to 1 uM after 2 hrs by confocal microscopy; type: cell-based
[21] = system: DU-145; assay: Antiproliferative activity against human DU145 cells assessed as growth inhibition; type: functional; procedure, shortened: as §1
[22] = system: OVCAR-3; assay: Antiproliferative activity against human OVCAR3 cells assessed as growth inhibition; type: functional; procedure, shortened: as §1
[23] = system: MCF7; assay: Antiproliferative activity against human MCF7 cells assessed as growth inhibition; type: functional; procedure, shortened: as §1
[24] = system: HCT-116; assay: Antiproliferative activity against human HCT116 cells assessed as growth inhibition; type: functional; procedure, shortened: as §1
[25] = system: HOP-62; assay: Antiproliferative activity against human HOP62 cells assessed as growth inhibition; type: functional; procedure, shortened: as §1
[26] = system: UACC-62; assay: Antiproliferative activity against human UACC62 cells assessed as growth inhibition; type: functional; procedure, shortened: as §1
[27] = system: SN12C; assay: Antiproliferative activity against human SN12C cells assessed as growth inhibition; type: functional; procedure, shortened: as §1
[28] = organism: Danio rerio; assay: Toxicity in zebrafish embryo assessed as increase in bent tail at 0.1 uM preincubated for 1 hr measured after 24 to 120 hrs; conditions: in vivo
Procedure, shortened: (§2)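 Wild-type AB zebrafish embryos, 4 clutch replicates of 40 embryos each, held at 28 °C through 120 hpf. Exposed in Petri dishes to 10, 1, 0.1 or 0.01 μM compound in filtered fish water with 0.1% DMSO. Water-only and DMSO controls included. Mortality, hatching and gross malformations observed.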

[29] = organism: Danio rerio; assay: Toxicity in zebrafish embryo assessed as hatching rate at 0.1 uM preincubated for 1 hr measured after 24 to 120 hrs; conditions: in vivo; procedure, shortened: as §2
[30] = system: Danio rerio; assay: Toxicity in zebrafish embryo assessed as increase in yolk sac edema at 0.1 uM preincubated for 1 hr measured after 24 to 120 hrs; conditions: in vivo; procedure, shortened: as §2
[31] = molecular target: T2, Tyrosyl-DNA phosphodiesterase 2 (Homo sapiens, UniProt O95551); assay: Inhibition of recombinant human TDP2 using 3'-labeled alpha-[32P]-cordycepin as substrate after 15 mins
T2 sequence (O95551 whole entry): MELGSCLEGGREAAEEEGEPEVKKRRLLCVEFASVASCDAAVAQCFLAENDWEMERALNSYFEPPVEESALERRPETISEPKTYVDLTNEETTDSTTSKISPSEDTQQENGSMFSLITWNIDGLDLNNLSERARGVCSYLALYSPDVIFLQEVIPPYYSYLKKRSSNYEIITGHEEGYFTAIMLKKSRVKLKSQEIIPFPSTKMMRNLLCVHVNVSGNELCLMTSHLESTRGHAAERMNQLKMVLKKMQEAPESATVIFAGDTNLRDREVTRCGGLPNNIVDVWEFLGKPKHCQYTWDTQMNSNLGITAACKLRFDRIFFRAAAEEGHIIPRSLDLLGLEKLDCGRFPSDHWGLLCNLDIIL

| SMILES | survival at 24 h, 0.1 µM [1] | survival at 48 h, 0.1 µM [2] | survival at 96 h, 0.1 µM [3] | survival at 72 h, 0.1 µM [4] | survival at 24 h, 0.01 µM [5] | survival at 48 h, 1 µM [6] | survival at 72 h, 1 µM [7] | survival at 48 h, 0.01 µM [8] | survival at 10 µM [9] | survival at 120 h, 0.1 µM [10] | survival at 120 h, 1 µM [11] | survival at 72 h, 0.01 µM [12] | Top1-mediated DNA cleavage activity (active/not active) [15] | GI50 [18] | GI50 [21] | GI50 [22] | GI50 [23] | GI50 [24] | GI50 [25] | GI50 [26] | other results |
| --- | --- | --- | --- | --- | --- | --- | --- | --- | --- | --- | --- | --- | --- | --- | --- | --- | --- | --- | --- | --- | --- |
| COc1cnc2c(c1)C(=O)c1c-2n(CCCn2ccnc2)c(=O)c2cc([N+](=O)[O-])ccc12 | 5.6% | 0% | 0% | 0% | 62.5% | 0% | 0% | 55.6% | 0% | 0% | 0% | 45% | Active |  |  |  |  |  |  |  | survival at 96 h, 1 µM [13]: 0%; survival at 24 h, 1 µM [14]: 0%; survival at 96 h, 0.01 µM [16]: 45%; survival at 120 h, 0.01 µM [17]: 45% |
| COc1cnc2c(c1)C(=O)c1c-2n(CCCN2CCC(O)CC2)c(=O)c2cc(Cl)ccc12 |  |  |  |  |  |  |  |  |  |  |  |  | Active | 430 nM | 270 nM | 1420 nM | 42 nM | 98 nM | 94 nM | 190 nM | Activity [19]: Active; Activity [20]: Non-Toxic |
| COc1cnc2c(c1)C(=O)c1c-2n(CCCn2ccnc2)c(=O)c2cc(F)ccc12 | 86.2% | 62.5% | 45.6% | 45.6% | 87.5% | 0% | 0% | 87.5% | 0% | 45.6% | 0% | 87.5% | Active | 24 nM | < 10 nM | 43 nM | < 10 nM | < 10 nM | < 10 nM | 16 nM | GI50 [27]: < 10 nM; survival at 96 h, 1 µM [13]: 0%; survival at 24 h, 1 µM [14]: 28.8%; survival at 96 h, 0.01 µM [16]: 87.5%; survival at 120 h, 0.01 µM [17]: 87.5% |
| COc1cnc2c(c1)C(=O)c1c-2n(CCCn2ccnc2)c(=O)c2cc(Cl)ccc12 | 55.6% | 54.4% | 50.6% | 51.9% | 67.5% | 1.2% | 1.2% | 65.6% | 0% | 50.6% | 1.2% | 63.1% | Active | 38 nM | 43 nM | 120 nM | < 10 nM | 14 nM | 20 nM | 28 nM | Activity [28]: Non-Toxic; Activity [29]: Non-Toxic; Activity [30]: Non-Toxic; survival at 96 h, 1 µM [13]: 1.2%; survival at 24 h, 1 µM [14]: 10.6%; survival at 96 h, 0.01 µM [16]: 61.8%; survival at 120 h, 0.01 µM [17]: 61.9% |
| COc1cc2c3c(n(CCCNCCO)c(=O)c2cc1OC)-c1cc2c(cc1C3=O)OCO2 [LMP-744] |  |  |  |  |  |  |  |  |  |  |  |  |  |  |  |  |  |  |  |  | Activity [19]: Active; Activity [20]: Non-Toxic |
| CCNCCCn1c2c(c3ccc(Cl)cc3c1=O)C(=O)c1cc(OC)cnc1-2 |  |  |  |  |  |  |  |  |  |  |  |  | Active | 506 nM | 208 nM | 2130 nM | < 10 nM | 203 nM | 122 nM | 532 nM | IC50 [31]: > 111000 nM; GI50 [27]: 675 nM |
| CC[C@@]1(O)C(=O)OCc2c1cc1n(c2=O)Cc2cc3ccccc3nc2-1 [CAMPTOTHECIN] |  |  |  |  |  |  |  |  |  |  |  |  |  |  |  |  | 13 nM |  |  |  | Activity [19]: Active; Activity [20]: Non-Toxic |
